# Experimental data reported in ChEMBL document CHEMBL1154114, “7-((4-Substituted)piperazin-1-yl) derivatives of ciprofloxacin: synthesis and in vitro biological evaluation as potential antitumor agents” (Bioorg Med Chem, 2009).
# Assays:
# [1] = Stability in phosphate buffer of pH 7.4 after 6 days; assay type: physicochemical; settings: read-out: Stability
# Outline: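 Compound dissolved at 1 mM in DMSO, diluted with phosphate buffer pH 7.4 to 1 mL, incubated sealed at 37 °C for 6 days. A t0 aliquot was held at 4 °C. HPLC with 280 nm detection and duplicate injections, with expected degradation products as references. Stability is taken as compound peak area over (compound + degradation product) peak area.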
# PC-3 [2] = experiment: Antitumor activity against human PC3 cells after 5 days by MTT assay; assay type: functional, cell-based; settings: PC-3, 120 h
# Outline: (§1)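 Five human cancer lines (prostate PC-3, glioblastoma U373-MG, colorectal LoVo, NSCLC A549, breast MCF-7) plated at 10⁴ to 3×10⁴ cells/mL depending on cell type, allowed 24 h to attach, then cultured 120 h with or without drug at nine concentrations. MTT reduction to formazan read at 570 nm (reference 630 nm).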
# [3] = Antitumor activity against human U373MG cells after 5 days by MTT assay; assay type: functional, cell-based, U-373MG ATCC; settings: U373 MG, 120 h; outline: as §1
# LoVo [4] = experiment: Antitumor activity against human LoVo cells after 5 days by MTT assay; assay type: functional, cell-based; settings: 120 h; outline: as §1
# A549 [5] = experiment: Antitumor activity against human A549 cells after 5 days by MTT assay; assay type: functional, cell-based; settings: A549, 120 h; outline: as §1
# MCF7 [6] = experiment: Antitumor activity against human MCF7 cells after 5 days by MTT assay; assay type: functional, cell-based; settings: MCF7, 120 h; outline: as §1
# PC-3 [7] = experiment: Ratio of ciprofloxacin IC50 to compound IC50 for human PC3 cells; assay type: functional
# U373 MG = experiment: Ratio of ciprofloxacin IC50 to compound IC50 for human U373MG cells; assay type: functional, U-373MG ATCC
# LoVo [8] = experiment: Ratio of ciprofloxacin IC50 to compound IC50 for human LoVo cells; assay type: functional
# A549 [9] = experiment: Ratio of ciprofloxacin IC50 to compound IC50 for human A549 cells; assay type: functional
# MCF7 [10] = experiment: Ratio of ciprofloxacin IC50 to compound IC50 for human MCF7 cells; assay type: functional
# [11] = Toxicity in ip dosed B6D2F1 mouse assessed as maximum tolerated dose after 28 days; assay type: organism-based; settings: in vivo
# Outline: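 Healthy mice, three per group, each given a single ip dose and observed for up to 28 days. The MTD index is the highest single dose given without causing any deaths in the group.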
# NCI-H460 [12] = experiment: Inhibition of human NCI-H460 cell proliferation by sulphorodhamine B assay; assay type: functional, cell-based
# HeLa [13] = experiment: Inhibition of human HeLa cell proliferation; assay type: functional, cell-based
# MCF7 [14] = experiment: Inhibition of human MCF7 cell proliferation by MTT assay; assay type: functional, cell-based
# A-431 = experiment: Inhibition of human A431 cell proliferation by MTT assay; assay type: functional, cell-based
# EJ = experiment: Inhibition of human EJ cell proliferation by MTT assay; assay type: functional, cell-based
# SW480 = experiment: Inhibition of human SW480 cell proliferation by MTT assay; assay type: functional, cell-based
# KB = experiment: Inhibition of human KB cell proliferation by MTT assay; assay type: functional, cell-based
# SK-MEL = experiment: Inhibition of human SK-MEL cell proliferation by MTT assay; assay type: functional, cell-based
# HT-29 [15] = experiment: Inhibition of human HT-29 cell proliferation; assay type: functional, cell-based
# [16] = target: DNA topoisomerase 2-alpha (Homo sapiens) (UniProt P11388); experiment: Inhibition of human topoisomerase 2 assessed as conversion of catenated to decatenated form of kDNA
# DU-145 = experiment: Inhibition of human DU145 cell proliferation; assay type: functional, cell-based
# B16 = experiment: Inhibition of mouse B16 cell proliferation; assay type: functional, cell-based
# NCI-H226 = experiment: Inhibition of human NCI-H226 cell proliferation; assay type: functional, cell-based
# [17] = Inhibition of human MDA231 cell proliferation; assay type: functional, cell-based; settings: MDA-MB-231
# [18] = target: DNA topoisomerase 2-alpha (Homo sapiens) (UniProt P11388); experiment: Inhibition of human topoisomerase 2-mediated DNA unwinding activity
# [19] = Inhibition of mouse NIH/3T3 cell proliferation by MTT assay; assay type: cell-based; settings: NIH3T3
# HeLa [20] = experiment: Inhibition of human HeLa cell proliferation assessed as bromodeoxyuridine incorporation during DNA synthesis after 48 hrs by ELISA; assay type: functional, cell-based
# MG-63 = experiment: Inhibition of human MG63 cell proliferation assessed as bromodeoxyuridine incorporation during DNA synthesis after 48 hrs by ELISA; assay type: functional, cell-based; settings: MG-63, 48 h
# A549 [21] = experiment: Antitumor activity against human A549 cells after 3 days by MTT assay; assay type: functional, cell-based; settings: A549, 72 h
# HCT-8 = experiment: Antitumor activity against human HCT8 cells after 3 days by MTT assay; assay type: functional, cell-based; settings: HCT-8, 72 h
# MCF7 [22] = experiment: Antitumor activity against human MCF7 cells after 3 days by MTT assay; assay type: functional, cell-based; settings: MCF7, 72 h
# HT-29 [23] = experiment: Antitumor activity against human HT-29 cells after 3 days by MTT assay; assay type: functional, cell-based; settings: HT-29, 72 h
# [24] = Inhibition of human […] cell proliferation; assay type: functional, cell-based
# P388 = experiment: Inhibition of mouse P388 cell proliferation; assay type: functional, cell-based
# MCF7 [25] = experiment: Inhibition of human MCF7 cell proliferation; assay type: functional, cell-based
# [26] = Inhibition of human RPMI8226/S cell proliferation; assay type: functional, cell-based
# Drosophila melanogaster = experiment: Inhibition of Drosophila melanogaster DNA topoisomerase 2-mediated pBR322 DNA relaxation by agarose gel electrophoresis
# CHO [27] = experiment: Inhibition of CHO cell proliferation by colony-forming assay; assay type: cell-based; settings: Cricetulus griseus
# CHO [28] = experiment: Inhibition of verapamil-resistant CHO cell proliferation by colony-forming assay; assay type: cell-based; settings: Cricetulus griseus
# G-quadruplex DNA = experiment: Interaction with G-quadruplex DNA assessed by polymerase stop assay
# MC3T3-E1 = experiment: Inhibition of mouse MC3T3-E1 cell proliferation after 48 to 72 hrs; assay type: functional, cell-based
# MCF7 [29] = experiment: Inhibition of human MCF7 cell proliferation after 5 days by MTT assay; assay type: functional, cell-based; settings: MCF7, 120 h; outline: as §1
# V79 = experiment: Inhibition of chinese hamster V79 cell proliferation assessed as bromodeoxyuridine incorporation during DNA synthesis after 48 hrs by ELISA; settings: Cricetulus griseus, V79, 48 h
# K562 = experiment: Inhibition of human K562 cell proliferation by sulphorodhamine B assay; assay type: functional, cell-based
# NCI-H460 [30] = experiment: Induction of apoptosis in human NCI-H460 cells at 120 uM by sulphorodhamine B assay; assay type: functional
# [31] = target: DNA topoisomerase 2-alpha (Homo sapiens) (UniProt P11388); experiment: Inhibition of topoisomerase 2-mediated DNA relaxation activity in human HeLa cells by Oomori method; assay type: cell-based
# DNA topoisomerase 2-alpha (Homo sapiens), sequence (P11388 whole entry): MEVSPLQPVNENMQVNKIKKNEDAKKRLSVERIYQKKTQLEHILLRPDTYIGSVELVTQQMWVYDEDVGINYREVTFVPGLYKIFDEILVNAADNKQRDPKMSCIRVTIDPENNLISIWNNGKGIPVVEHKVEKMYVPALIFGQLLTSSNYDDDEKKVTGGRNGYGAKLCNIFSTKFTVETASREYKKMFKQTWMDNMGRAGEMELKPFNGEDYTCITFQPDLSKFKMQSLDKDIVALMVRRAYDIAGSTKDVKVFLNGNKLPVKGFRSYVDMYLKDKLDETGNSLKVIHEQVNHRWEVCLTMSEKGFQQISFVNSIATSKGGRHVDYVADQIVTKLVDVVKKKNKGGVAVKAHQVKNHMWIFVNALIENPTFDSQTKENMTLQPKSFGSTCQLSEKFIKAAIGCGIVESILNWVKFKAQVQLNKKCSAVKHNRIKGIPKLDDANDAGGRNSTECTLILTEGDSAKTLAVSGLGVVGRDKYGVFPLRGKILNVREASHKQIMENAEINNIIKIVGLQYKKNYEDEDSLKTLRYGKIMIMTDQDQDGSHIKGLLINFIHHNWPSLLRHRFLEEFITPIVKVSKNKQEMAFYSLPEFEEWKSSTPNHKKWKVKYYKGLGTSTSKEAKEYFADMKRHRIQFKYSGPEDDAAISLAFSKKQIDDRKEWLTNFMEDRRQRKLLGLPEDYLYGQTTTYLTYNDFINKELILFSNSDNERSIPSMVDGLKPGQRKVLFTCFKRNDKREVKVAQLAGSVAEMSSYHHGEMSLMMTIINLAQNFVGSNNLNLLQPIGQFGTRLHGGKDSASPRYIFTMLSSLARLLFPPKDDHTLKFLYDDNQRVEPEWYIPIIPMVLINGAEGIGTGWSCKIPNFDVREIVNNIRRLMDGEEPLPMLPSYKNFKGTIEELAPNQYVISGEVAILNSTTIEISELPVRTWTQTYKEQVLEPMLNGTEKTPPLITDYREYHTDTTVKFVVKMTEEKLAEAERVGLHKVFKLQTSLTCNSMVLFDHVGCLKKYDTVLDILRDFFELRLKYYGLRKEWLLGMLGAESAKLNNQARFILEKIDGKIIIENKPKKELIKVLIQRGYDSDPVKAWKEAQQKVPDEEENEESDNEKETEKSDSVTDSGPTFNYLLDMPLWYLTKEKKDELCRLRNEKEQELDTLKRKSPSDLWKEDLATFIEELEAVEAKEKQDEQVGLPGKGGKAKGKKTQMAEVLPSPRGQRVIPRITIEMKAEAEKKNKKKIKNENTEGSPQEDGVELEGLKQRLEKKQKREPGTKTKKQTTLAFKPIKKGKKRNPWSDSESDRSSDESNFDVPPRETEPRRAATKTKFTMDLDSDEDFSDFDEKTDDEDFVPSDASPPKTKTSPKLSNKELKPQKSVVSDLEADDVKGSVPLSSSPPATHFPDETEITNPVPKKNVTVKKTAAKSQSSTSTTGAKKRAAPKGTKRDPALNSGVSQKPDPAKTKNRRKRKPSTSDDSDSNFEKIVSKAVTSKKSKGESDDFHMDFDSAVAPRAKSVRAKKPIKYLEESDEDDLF
smiles,measurement,setting,value
CC(C)(C)OC(=O)N1CCN(c2cc3c(cc2F)c(=O)c(C(=O)O)cn3C2CC2)CC1,remaining at 144 h,[1],> 99%
same,IC50,PC-3 [2],26 µM
same,IC50,[3],35 µM
same,IC50,LoVo [4],40 µM
same,IC50,A549 [5],18 µM
same,IC50,MCF7 [6],13 µM
same,Ratio IC50,PC-3 [7],2
same,Ratio IC50,U373 MG,2
same,Ratio IC50,LoVo [8],2
same,Ratio IC50,A549 [9],2
same,Ratio IC50,MCF7 [10],2
same,MTD at 672 h,[11],> 80 mg/kg
CCn1cc(C(=O)O)c(=O)c2cc(F)c(N3CCNCC3)nc21 [ENOXACIN],IC50,NCI-H460 [12],36 µM
same,IC50,HeLa [13],170 µM
same,IC50,MCF7 [14],193 µM
same,IC50,A-431,150 µM
same,IC50,EJ,178 µM
same,IC50,SW480,159 µM
same,IC50,KB,137 µM
same,IC50,SK-MEL,196 µM
N[C@H]1CCN(c2c(F)cc3c(=O)c(C(=O)O)cn4c3c2Oc2c-4ccc3ccccc23)C1,IC50,HT-29 [15],0.05 µM
same,Activity,[16],0.5 µM
same,IC50,DU-145,0.06 µM
same,IC50,B16,0.2 µM
same,IC50,NCI-H226,0.03 µM
same,IC50,[17],0.08 µM
same,Activity,[18],10 µM
CCn1cc(C(=O)O)c(=O)c2cc(F)c(N3CCNCC3)cc21 [NORFLOXACIN],IC50,NCI-H460 [12],86 µM
same,IC50,HeLa [13],390 µM
same,IC50,MCF7 [14],238 µM
same,IC50,A-431,70 µM
same,IC50,EJ,210 µM
same,IC50,SW480,168 µM
same,IC50,KB,150 µM
same,IC50,SK-MEL,194 µM
same,IC50,[19],> 1000 µM
O=C(O)c1cn(C2CC2)c2cc(N3CCN(C(=O)CCl)CC3)c(F)cc2c1=O,remaining at 144 h,[1],> 99%
same,IC50,PC-3 [2],8 µM
same,IC50,[3],4 µM
same,IC50,LoVo [4],17 µM
same,IC50,A549 [5],10 µM
same,IC50,MCF7 [6],23 µM
same,Ratio IC50,PC-3 [7],5
same,Ratio IC50,U373 MG,5
same,Ratio IC50,LoVo [8],5
same,Ratio IC50,A549 [9],5
same,Ratio IC50,MCF7 [10],5
same,MTD at 672 h,[11],> 80 mg/kg
COc1c(N2C[C@@H]3CCCN[C@@H]3C2)c(F)cc2c(=O)c(C(=O)O)cn(C3CC3)c12 [MOXIFLOXACIN],IC50,HeLa [20],320 µM
same,IC50,MG-63,230 µM
NC1CCN(c2c(F)cc3c(=O)c(C(=O)O)cn4c3c2Oc2ccccc2-4)C1 (stereo not given),IC50,A549 [21],1.3 µM
same,IC50,HCT-8,0.3 µM
same,IC50,MCF7 [22],0.8 µM
same,IC50,HT-29 [23],0.5 µM
same,IC50,HT-29 [15],0.2 µM
same,Activity,[16],0.5 µM
same,IC50,DU-145,0.2 µM
same,Activity,[18],50 µM
same,IC50,[24],0.7 µM
same,IC50,P388,0.05 µM
same,IC50,MCF7 [25],0.7 µM
same,IC50,[26],0.3 µM
N[C@@H]1CCN(c2c(F)cc3c(=O)c(C(=O)O)cn4c3c2Oc2c-4ccc3ccccc23)C1,IC50,HT-29 [15],0.03 µM
same,Activity,[16],0.2 µM
same,IC50,NCI-H226,0.01 µM
same,IC50,[17],0.005 µM
same,Activity,[18],3 µM
O=C(O)c1cn(C2CC2)c2cc(-c3ccc(O)cc3)c(F)cc2c1=O,Activity,Drosophila melanogaster,130 µM
same,IC50,CHO [27],20 µM
same,IC50,CHO [28],40 µM
N[C@H]1CCN(c2c(F)cc3c(=O)c(C(=O)O)cn4c3c2Oc2c-4ccc3c2ccc2ccccc23)C1,IC50,MCF7 [25],1 µM
same,IC50,[26],0.7 µM
same,IC50,G-quadruplex DNA,0.7 µM
N[C@@H]1CCN(c2c(F)cc3c(=O)c(C(=O)O)cn4c3c2Oc2c-4ccc3c2ccc2ccccc23)C1,IC50,MCF7 [25],0.5 µM
same,IC50,[26],0.3 µM
same,IC50,G-quadruplex DNA,0.06 µM
N[C@@H]1[C@H]2CN(c3nc4c(cc3F)c(=O)c(C(=O)O)cn4-c3ccc(F)cc3F)C[C@@H]12 [TROVAFLOXACIN],IC50,MC3T3-E1,< 1.2 µM
O=C(O)c1cn(C2CC2)c2cc(N3CCNCC3)c(F)cc2c1=O [CIPROFLOXACIN],IC50,PC-3 [2],143 µM
same,IC50,[3],96 µM
same,IC50,LoVo [4],89 µM
same,IC50,A549 [5],280 µM
same,IC50,MCF7 [6],476 µM
same,MTD at 672 h,[11],> 80 mg/kg
same,IC50,HeLa [20],800 µM
same,IC50,MG-63,480 µM
same,IC50,NCI-H460 [12],60 µM
same,IC50,HeLa [13],270 µM
same,IC50,MCF7 [14],199 µM
same,IC50,MCF7 [29],76 µM
same,IC50,A-431,135 µM
same,IC50,EJ,202 µM
same,IC50,SW480,128 µM
same,IC50,KB,160 µM
same,IC50,SK-MEL,196 µM
same,IC50,MC3T3-E1,120 µM
same,IC50,[19],> 1000 µM
same,IC50,V79,> 1000 µM
same,IC50,K562,> 150 µM
same,Activity,NCI-H460 [30],35%
same,Activity,[31],104 µM
O=C(O)c1cn(C2CC2)c2c(F)c(-c3ccc(O)cc3)c(F)cc2c1=O,Activity,Drosophila melanogaster,60 µM
same,IC50,CHO [27],9 µM
same,IC50,CHO [28],12 µM
C[C@H]1COc2c(N3CCN(C)CC3)c(F)cc3c(=O)c(C(=O)O)cn1c23 [LEVOFLOXACIN],IC50,NCI-H460 [12],152 µM
same,IC50,MC3T3-E1,220 µM
